Source: ChEMBL document CHEMBL4814057, “4-4-(Anilinomethyl)-3-[4-(trifluoromethyl)phenyl]-1H-pyrazol-1-ylbenzoic acid derivatives as potent anti-gram-positive bacterial agents” (Eur J Med Chem, 2021)
In brackets after ≈: the same amount, converted by molar mass. Activity calls are given as the source filed them. No cut-off for these calls is given here.

What was measured:
[1] = tested on: Staphylococcus aureus; test: Antimicrobial activity against methicillin-susceptible Staphylococcus aureus ATCC 25923 assessed as bacterial growth inhibitions by CLSI protocol based microdilution method; assay type: functional
[2] = tested on: Staphylococcus aureus; test: Antimicrobial activity against antibiotic-resistant Staphylococcus aureus BM-2312 assessed as bacterial growth inhibitions by CLSI protocol based microdilution method; assay type: functional
[3] = tested on: Staphylococcus aureus; test: Antimicrobial activity against methicillin-resistant Staphylococcus aureus ATCC 33591 assessed as bacterial growth inhibitions by CLSI protocol based microdilution method; assay type: functional
[4] = tested on: Staphylococcus aureus; test: Antimicrobial activity against methicillin-resistant Staphylococcus aureus ATCC 700699 assessed as bacterial growth inhibitions by CLSI protocol based microdilution method; assay type: functional
[5] = tested on: Staphylococcus aureus; test: Antimicrobial activity against methicillin-resistant Staphylococcus aureus ATCC 33592 assessed as bacterial growth inhibitions by CLSI protocol based microdilution method; assay type: functional
[6] = tested on: Staphylococcus epidermidis; test: Antimicrobial activity against methicillin-resistant Staphylococcus epidermidis ATCC 700296 assessed as bacterial growth inhibitions by CLSI protocol based microdilution method; assay type: functional
[7] = tested on: Bacillus subtilis; test: Antimicrobial activity against Bacillus subtilis ATCC 6623 assessed as bacterial growth inhibitions by CLSI protocol based microdilution method; assay type: functional
How it was run: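 Broth microdilution starting at 50 µg/ml with 2-fold serial dilutions; run in triplicate.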

[8] = tested on: Enterococcus faecium; test: Antimicrobial activity against vancomycin-resistant Enterococcus faecium ATCC 700221 assessed as bacterial growth inhibitions by CLSI protocol based microdilution method; assay type: functional
[9] = tested on: Enterococcus faecalis; test: Antimicrobial activity against vancomycin-susceptible Enterococcus faecalis ATCC 29212 assessed as bacterial growth inhibitions by CLSI protocol based microdilution method

| SMILES | MIC [1] [µg/mL] | MIC [2] [µg/mL] | MIC [3] | MIC [4] | MIC [5] | MIC [6] [µg/mL] | MIC [7] | MIC [8] | MIC [9] |
| --- | --- | --- | --- | --- | --- | --- | --- | --- | --- |
| O=C(O)c1ccc(-n2cc(CNc3cccc(Br)c3)c(-c3ccc(C(F)(F)F)cc3)n2)cc1 | 0.78 (≈ 1.51 µM) | 0.78 (≈ 1.51 µM) | 0.78 µg/mL (≈ 1.51 µM) | 1.56 µg/mL (≈ 3.02 µM) | 0.78 µg/mL (≈ 1.51 µM) | 3.12 (≈ 6.04 µM) | 0.78 µg/mL (≈ 1.51 µM) | 1.56 µg/mL (≈ 3.02 µM) | 6.25 µg/mL (≈ 12.1 µM) |
| O=C(O)c1ccc(-n2cc(CNc3ccc(F)c(Cl)c3)c(-c3ccc(C(F)(F)F)cc3)n2)cc1 | 0.78 (≈ 1.59 µM) | 0.78 (≈ 1.59 µM) | 0.78 µg/mL (≈ 1.59 µM) | 1.56 µg/mL (≈ 3.18 µM) | 0.78 µg/mL (≈ 1.59 µM) | 3.12 (≈ 6.37 µM) | 0.78 µg/mL (≈ 1.59 µM) | 1.56 µg/mL (≈ 3.18 µM) | 6.25 µg/mL (≈ 12.8 µM) |
| O=C(O)c1ccc(-n2cc(CNc3ccc(Br)c(Cl)c3)c(-c3ccc(C(F)(F)F)cc3)n2)cc1 | 0.78 (≈ 1.42 µM) | 0.78 (≈ 1.42 µM) | 0.78 µg/mL (≈ 1.42 µM) | 0.78 µg/mL (≈ 1.42 µM) | 0.78 µg/mL (≈ 1.42 µM) | 0.78 (≈ 1.42 µM) | 0.78 µg/mL (≈ 1.42 µM) | 0.78 µg/mL (≈ 1.42 µM) | 1.56 µg/mL (≈ 2.83 µM) |
| O=C(O)c1ccc(-n2cc(CNc3ccc(Br)cc3)c(-c3ccc(C(F)(F)F)cc3)n2)cc1 | 0.78 (≈ 1.51 µM) | 0.78 (≈ 1.51 µM) | 0.78 µg/mL (≈ 1.51 µM) | 0.78 µg/mL (≈ 1.51 µM) | 1.56 µg/mL (≈ 3.02 µM) | 3.12 (≈ 6.04 µM) | 0.78 µg/mL (≈ 1.51 µM) | 0.78 µg/mL (≈ 1.51 µM) | 6.25 µg/mL (≈ 12.1 µM) |
| O=C(O)c1ccc(-n2cc(CNc3cc(Cl)cc(Cl)c3)c(-c3ccc(C(F)(F)F)cc3)n2)cc1 | 0.78 (≈ 1.54 µM) | 0.78 (≈ 1.54 µM) | 0.78 µg/mL (≈ 1.54 µM) | 0.78 µg/mL (≈ 1.54 µM) | 0.78 µg/mL (≈ 1.54 µM) | 0.78 (≈ 1.54 µM) | 0.78 µg/mL (≈ 1.54 µM) | 0.78 µg/mL (≈ 1.54 µM) | 1.56 µg/mL (≈ 3.08 µM) |
| O=C(O)c1ccc(-n2cc(CNc3ccc(Cl)cc3)c(-c3ccc(C(F)(F)F)cc3)n2)cc1 | 1.56 (≈ 3.31 µM) | 1.56 (≈ 3.31 µM) | 1.56 µg/mL (≈ 3.31 µM) | 1.56 µg/mL (≈ 3.31 µM) | 1.56 µg/mL (≈ 3.31 µM) | 3.12 (≈ 6.61 µM) | 0.78 µg/mL (≈ 1.65 µM) | 1.56 µg/mL (≈ 3.31 µM) | 6.25 µg/mL (≈ 13.2 µM) |
| O=C(O)c1ccc(-n2cc(CNc3ccc(F)c(F)c3F)c(-c3ccc(C(F)(F)F)cc3)n2)cc1 | 1.56 (≈ 3.17 µM) | 1.56 (≈ 3.17 µM) | 1.56 µg/mL (≈ 3.17 µM) | 1.56 µg/mL (≈ 3.17 µM) | 1.56 µg/mL (≈ 3.17 µM) | 3.12 (≈ 6.35 µM) | 0.78 µg/mL (≈ 1.59 µM) | 3.12 µg/mL (≈ 6.35 µM) | inactive |
| O=C(O)c1ccc(-n2cc(CNc3cccc(Cl)c3)c(-c3ccc(C(F)(F)F)cc3)n2)cc1 | 1.56 (≈ 3.31 µM) | 1.56 (≈ 3.31 µM) | 0.78 µg/mL (≈ 1.65 µM) | 0.78 µg/mL (≈ 1.65 µM) | 1.56 µg/mL (≈ 3.31 µM) | 3.12 (≈ 6.61 µM) | 0.78 µg/mL (≈ 1.65 µM) | 0.78 µg/mL (≈ 1.65 µM) | 12.5 µg/mL (≈ 26.5 µM) |
| O=C(O)c1ccc(-n2cc(CNc3cc(Cl)c(O)c(Cl)c3)c(-c3ccc(C(F)(F)F)cc3)n2)cc1 | 50 (≈ 95.7 µM) | 50 (≈ 95.7 µM) | 50 µg/mL (≈ 95.7 µM) | 50 µg/mL (≈ 95.7 µM) | 50 µg/mL (≈ 95.7 µM) | 50 (≈ 95.7 µM) | 12.5 µg/mL (≈ 23.9 µM) | inactive | 50 µg/mL (≈ 95.7 µM) |
| O=C(O)c1ccc(-n2cc(CNc3cc(C(F)(F)F)cc(C(F)(F)F)c3)c(-c3ccc(C(F)(F)F)cc3)n2)cc1 | 0.78 (≈ 1.36 µM) | 0.78 (≈ 1.36 µM) | 0.78 µg/mL (≈ 1.36 µM) | 0.78 µg/mL (≈ 1.36 µM) | 0.78 µg/mL (≈ 1.36 µM) | 1.56 (≈ 2.72 µM) | 0.78 µg/mL (≈ 1.36 µM) | 0.78 µg/mL (≈ 1.36 µM) | 0.78 µg/mL (≈ 1.36 µM) |
| O=C(O)c1ccc(-n2cc(CNc3cc(F)c(F)c(F)c3)c(-c3ccc(C(F)(F)F)cc3)n2)cc1 | 0.78 (≈ 1.59 µM) | 0.78 (≈ 1.59 µM) | 0.78 µg/mL (≈ 1.59 µM) | 0.78 µg/mL (≈ 1.59 µM) | 0.78 µg/mL (≈ 1.59 µM) | 1.56 (≈ 3.17 µM) | 0.78 µg/mL (≈ 1.59 µM) | 0.78 µg/mL (≈ 1.59 µM) | 1.56 µg/mL (≈ 3.17 µM) |
| O=C(O)c1ccc(-n2cc(CNc3ccc(C(=O)O)c(C(F)(F)F)c3)c(-c3ccc(C(F)(F)F)cc3)n2)cc1 | 50 (≈ 91 µM) | 50 (≈ 91 µM) | inactive | inactive | inactive | 50 (≈ 91 µM) | inactive | inactive | inactive |
